Results: ChEMBL document CHEMBL1126822, “7 alpha-Methyl- and 11 beta-ethoxy-substitution of [125I]-16 alpha-iodoestradiol: effect on estrogen receptor-mediated target tissue uptake” (J Med Chem, 1993)

What was measured:
Details in all cases: in vivo
[1] = tested on: Rattus norvegicus; assay: Tissue uptake (brain) of [125I]- after administration of [125I]-labeled compound to immature female rats (n=4) in the absence of 60 microg coinjected estradiol after 2 hours; type: ADME, organism-based
How it was run: (§1)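 Immature female Fischer rats, 24 days old, 55-60 g, unanesthetized in retention cages, given HPLC-purified 125I-labeled steroid (3 μCi, 111 kBq) via lateral tail vein in 200 μL of 9% ethanol-saline with 1% Tween-80. The blocking group was coinjected with 60 μg unlabeled estradiol and sampled at 1 h. Animals were killed under ether at 0.5-24 h. Tissues were KCl-washed, blotted, weighed and gamma-counted. Results are % ID/g, with variation as small-sample-corrected %CV.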

[2] = tested on: Rattus norvegicus; assay: Tissue uptake (kidneys) of [125I]- after administration of [125I]-labeled compound to immature female rats (n=3) in the absence of 60 microg coinjected estradiol after 0.5 hours; type: ADME, organism-based, Kidney; how it was run: as §1
[3] = tested on: Rattus norvegicus; assay: Tissue uptake (thyroid) of [125I]- after administration of [125I]-labeled compound to immature female rats (n=3) in the absence of 60 microg coinjected estradiol after 24 hours; type: ADME, organism-based, Thyroid gland
How it was run: (§2)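 Immature female Fischer rats, 24 days old, 55-60 g, unanesthetized in retention cages, got HPLC-purified n.c.a. 125I-labeled steroid (3 μCi, 111 kBq) by lateral tail vein. Dose was given in 200 μL saline with 9% ethanol and 1% Tween-80. Deep ether anesthesia, axillary artery cut; tissues KCl-washed, blotted, weighed, gamma-counted as % ID/g; variation as small-sample-corrected %CV.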

[4] = tested on: Rattus norvegicus; assay: Tissue uptake (kidneys) of [125I]- after administration of [125I]-labeled compound to immature female rats (n=4) in the absence of 60 microg coinjected estradiol after 2 hours; type: ADME, organism-based, Kidney; how it was run: as §1
[5] = tested on: Rattus norvegicus; assay: Tissue uptake (spleen) of [125I]- after administration of [125I]-labeled compound to immature female rats (n=4) in the absence of 60 microg coinjected estradiol after 2 hours; type: ADME, organism-based; how it was run: as §2
[6] = tested on: Rattus norvegicus; assay: Tissue uptake (lungs) of [125I]- after administration of [125I]-labeled compound to immature female rats (n=3) in the absence of 60 microg coinjected estradiol after 24 hours; type: ADME, organism-based; how it was run: as §1
[7] = tested on: Rattus norvegicus; assay: Tissue uptake (muscle) of [125I]- after administration of [125I]-labeled compound to immature female rats (n=3) in the absence of 60 microg coinjected estradiol after 0.5 hours; type: ADME, organism-based; how it was run: as §1
[8] = tested on: Rattus norvegicus; assay: Tissue uptake (brain) of [125I]- after administration of [125I]-labeled compound to immature female rats (n=5) in the absence of 60 microg coinjected estradiol after 1 hour; type: ADME, organism-based; how it was run: as §1
[9] = tested on: Rattus norvegicus; assay: Tissue uptake (fat) of [125I]- after administration of [125I]-labeled compound to immature female rats (n=5) in the absence of 60 microg coinjected estradiol after 1 hour; type: ADME, organism-based; how it was run: as §1
[10] = tested on: Rattus norvegicus; assay: Tissue uptake (thyroid) of [125I]- after administration of [125I]-labeled compound to immature female rats (n=4) in the absence of 60 microg coinjected estradiol after 2 hours; type: ADME, organism-based, Thyroid gland; how it was run: as §2
[11] = tested on: Rattus norvegicus; assay: Tissue uptake (thyroid) of [125I]- after administration of [125I]-labeled compound to immature female rats (n=3) in the absence of 60 microg coinjected estradiol after 0.5 hours; type: ADME, organism-based, Thyroid gland; how it was run: as §2
[12] = tested on: Rattus norvegicus; assay: Tissue uptake (liver) of [125I]- after administration of [125I]-labeled compound to immature female rats (n=5) in the absence of 60 microg coinjected estradiol after 1 hour; type: ADME, organism-based; how it was run: as §1
[13] = tested on: Rattus norvegicus; assay: Tissue uptake (uterus) of [125I]- after administration of [125I]-labeled compound to immature female rats (n=4) in the absence of 60 microg coinjected estradiol after 5 hours; type: ADME, organism-based; how it was run: as §2
[14] = tested on: Rattus norvegicus; assay: Tissue uptake (uterus) of [125I]- after administration of [125I]-labeled compound to immature female rats (n=3) in the absence of 60 microg coinjected estradiol. (24 hours after injection) (% coefficient of variation); type: ADME, organism-based; how it was run: as §2
[15] = tested on: Rattus norvegicus; assay: Tissue uptake (brain) of [125I]- after administration of [125I]-labeled compound to immature female rats (n=4) in the absence of 60 microg coinjected estradiol after 5 hours; type: ADME, organism-based; how it was run: as §1
[16] = tested on: Rattus norvegicus; assay: Tissue uptake (blood) of [125I]- after administration of [125I]-labeled compound to immature female rats (n=4) in the absence of 60 microg coinjected estradiol after 2 hours; type: ADME, organism-based; how it was run: as §1
[17] = tested on: Rattus norvegicus; assay: Tissue uptake (lungs) of [125I]- after administration of [125I]-labeled compound to immature female rats (n=5) in the absence of 60 microg coinjected estradiol after 1 hour; type: ADME, organism-based; how it was run: as §1
[18] = tested on: Rattus norvegicus; assay: Tissue uptake (spleen) of [125I]- after administration of [125I]-labeled compound to immature female rats (n=3) in the absence of 60 microg coinjected estradiol after 24 hours; type: ADME, organism-based; how it was run: as §2
[19] = tested on: Rattus norvegicus; assay: Tissue uptake (blood) of [125I]- after administration of [125I]-labeled compound to immature female rats (n=4) in the absence of 60 microg coinjected estradiol after 5 hours; type: ADME, organism-based; how it was run: as §1
[20] = tested on: Rattus norvegicus; assay: Tissue uptake (fat) of [125I]- after administration of [125I]-labeled compound to immature female rats (n=4) in the absence of 60 microg coinjected estradiol after 2 hours; type: ADME, organism-based; how it was run: as §1
[21] = tested on: Rattus norvegicus; assay: Tissue uptake (muscle) of [125I]- after administration of [125I]-labeled compound to immature female rats (n=3) in the absence of 60 microg coinjected estradiol after 24 hours; type: ADME, organism-based; how it was run: as §1
[22] = tested on: Rattus norvegicus; assay: Tissue uptake (liver) of [125I]- after administration of [125I]-labeled compound to immature female rats (n=3) in the absence of 60 microg coinjected estradiol after 24 hours; type: ADME, organism-based; how it was run: as §1
[23] = tested on: Rattus norvegicus; assay: Tissue uptake (blood) of [125I]- after administration of [125I]-labeled compound to immature female rats (n=3) in the absence of 60 microg coinjected estradiol after 0.5 hours; type: ADME, organism-based; how it was run: as §1
[24] = tested on: Rattus norvegicus; assay: Tissue uptake (fat) of [125I]- after administration of [125I]-labeled compound to immature female rats (n=3) in the absence of 60 microg coinjected estradiol after 0.5 hours; type: ADME, organism-based; how it was run: as §1
[25] = tested on: Rattus norvegicus; assay: Tissue uptake (liver) of [125I]- after administration of [125I]-labeled compound to immature female rats (n=4) in the absence of 60 microg coinjected estradiol after 5 hours; type: ADME, organism-based; how it was run: as §1
[26] = tested on: Rattus norvegicus; assay: Tissue uptake (uterus) of [125I]- after administration of [125I]-labeled compound to immature female rats (n=3) in the absence of 60 microg coinjected estradiol. (0.5 hours after injection) (% coefficient of variation); type: ADME, organism-based; how it was run: as §2
[27] = tested on: Rattus norvegicus; assay: Tissue uptake (plasma) of [125I]- after administration of [125I]-labeled compound to immature female rats (n=3) in the absence of 60 microg coinjected estradiol after 24 hours; type: ADME, organism-based; how it was run: as §1
[28] = tested on: Rattus norvegicus; assay: Tissue uptake (plasma) of [125I]- after administration of [125I]-labeled compound to immature female rats (n=3) in the absence of 60 microg coinjected estradiol after 0.5 hours; type: ADME, organism-based; how it was run: as §1
[29] = tested on: Rattus norvegicus; assay: Tissue uptake (plasma) of [125I]- after administration of [125I]-labeled compound to immature female rats (n=3) in the presence of 60 microg coinjected estradiol after 1 hour; type: ADME, organism-based; how it was run: as §1
[30] = tested on: Rattus norvegicus; assay: Tissue uptake (blood) of [125I]- after administration of [125I]-labeled compound to immature female rats (n=3) in the absence of 60 microg coinjected estradiol. (24 hours after injection) (% coefficient of variation); type: ADME, organism-based; how it was run: as §1
[31] = tested on: Rattus norvegicus; assay: Tissue uptake (plasma) of [125I]- after administration of [125I]-labeled compound to immature female rats (n=4) in the absence of 60 microg coinjected estradiol after 5 hours; type: ADME, organism-based; how it was run: as §2

SMILES	ID/g [2] [%]	ID/g [3] [%]	ID/g [4] [%]	ID/g [5] [%]	ID/g [6] [%]	ID/g [7] [%]	ID/g [9] [%]	ID/g [10] [%]	ID/g [11] [%]	ID/g [12] [%]	ID/g [13] [%]	ID/g [16] [%]	ID/g [17] [%]	ID/g [18] [%]	ID/g [20] [%]	ID/g [21] [%]	ID/g [22] [%]	ID/g [23] [%]	ID/g [24] [%]	ID/g [25] [%]	also measured
CCO[C@H]1C[C@]2(C)[C@@H](O)[C@H](I)C[C@H]2[C@@H]2CCc3cc(O)ccc3[C@H]21	2.26	773.37	1.78	1.76	0.23	1.05	1.51	218.87	105.65	3.48	7.76	0.89	1.3	0.7	0.94	0.13	0.96	1.29	2.47	2.31	ID/g [1]: 0.25%; ID/g [8]: 0.39%; ID/g [14]: 1.64%; ID/g [15]: 0.14%; ID/g [19]: 0.7%
C[C@@H]1Cc2cc(O)ccc2[C@H]2CC[C@]3(C)[C@@H](O)[C@H](I)C[C@H]3[C@H]12	1.3	334.84	0.5	0.33	0.03	0.54	1.79	66.19	40.33	1.26	3.86	0.32	0.54	0.08	1.12	0.01	0.13	0.45	2.2	0.72	ID/g [26]: 4.32%; ID/g [27]: 0.04%; ID/g [28]: 0.68%; ID/g [29]: 0.51%; ID/g [30]: 0.03%; ID/g [31]: 0.41%
